Screens deposited in PubChem by several laboratories.
TNAP inh hi DEA: blocks human TNAP under high phosphate acceptor concentration; P05186; purified TNAP, CDP-star luminescence, 1 M DEA; inhibition, % at 20 µM; actives 0.03% (n = 200,000); AID 1135;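 active = over 50% inhibition of tissue-nonspecific alkaline phosphatase at 20 µM in the single-dose screen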;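 also: plate controls were DMSO wells for no effect and EDTA-quenched wells as full inhibition for full effect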
TNAP inh no acc: TNAP (human) inhibition, acceptor-free conditions; P05186; purified TNAP, CDP-star luminescence, 30 min; inhibition, % at 20 µM; actives 0.26% (n = 200,000);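 active = tissue-nonspecific alkaline phosphatase inhibition above about 50% at 20 µM in the single-dose screen, limit read from the data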;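 also: 0% = DMSO negative control and 100% = EDTA positive control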
CHT allo act: allosterically activates the human high affinity choline transporter | actives 0.49% (n = 310,000) | CHT-expressing cells, membrane potential dye, choline EC20; active compounds read high; LV-AA mutant CHT in HEK293 cells | B-score at 10 µM;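 active = initial fluorescence not abnormally high and integrated response B-score, plate-corrected, over 3 SD above library mean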
Target sequence (Q9GZV3 whole entry, looked up): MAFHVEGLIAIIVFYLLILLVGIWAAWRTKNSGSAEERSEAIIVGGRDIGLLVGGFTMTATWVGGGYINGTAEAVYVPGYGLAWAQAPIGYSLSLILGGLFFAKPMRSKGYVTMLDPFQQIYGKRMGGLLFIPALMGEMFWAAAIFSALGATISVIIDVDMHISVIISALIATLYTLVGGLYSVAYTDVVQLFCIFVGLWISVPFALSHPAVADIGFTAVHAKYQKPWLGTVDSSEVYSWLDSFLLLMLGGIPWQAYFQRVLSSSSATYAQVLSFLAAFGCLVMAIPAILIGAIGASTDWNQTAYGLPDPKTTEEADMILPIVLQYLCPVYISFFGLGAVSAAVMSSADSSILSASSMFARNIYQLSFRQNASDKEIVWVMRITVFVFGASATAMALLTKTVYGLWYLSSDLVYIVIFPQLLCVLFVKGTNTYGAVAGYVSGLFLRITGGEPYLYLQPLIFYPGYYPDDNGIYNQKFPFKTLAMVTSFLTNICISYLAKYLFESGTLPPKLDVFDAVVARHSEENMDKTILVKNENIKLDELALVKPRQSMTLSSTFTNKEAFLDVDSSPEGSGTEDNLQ
ABCB6 inh 2: human ABCB6 transporter inhibition; Q9NP58; K562-ABCB6 porphyrin accumulation, flow cytometry, 1 h; active compounds read low; fluorescence ratio to DMSO, % at 10 µM; actives 0.19% (n = 360,000); AID 602162;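 active = fluorescence ratio to DMSO below 75%, the collection mean minus 3 SD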;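 also: signal is porphyrin accumulated inside mitochondria; 100% equals median channel fluorescence of DMSO control wells; lower ratio means ABCB6 inhibition with less porphyrin fluorescence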
TNAP act hiacc: TNAP (human) activation, high acceptor. purified TNAP, CDP-star luminescence, 1 M DEA, 30 min; active compounds read high; 0 = EDTA background, 1 = DMSO-only activity. activation factor at 20 µM. 200,000 tested, under 10 active;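 active = activation factor at least 2 at 20 µM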
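Control set: EDTA negative control, DMSO positive control / Assay system: human TNAP / Quantity: TNAP 1/800 final / Evaluation: TNAP activation factor scaled between EDTA and DMSO control wells / Measured by: luminescent substrate turnover signal / Compound dosing: one dose, 20 µM / Times: 30 min enzyme reaction at room temperature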
CHT block: human CHT choline transport inhibition | CHT-expressing cells, membrane potential dye, choline response; active compounds read low | B-score at 10 µM | actives 0.86% (n = 310,000) | AID 488975;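 active = B-score over 3 SD under the library average, and starting fluorescence ratio not unusually high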;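 also: choline stimulus applied at its EC90 after an EC20 pre-addition; B-score computed on integrated fluorescence ratio after choline addition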
CHT block conf: human CHT inhibition, confirmatory screen; shares compounds with CHT block; CHT-expressing cells, choline membrane potential dye; LV-to-AA substituted CHT, HEK293 cells; CHT activity remaining % of control (active compounds read low), % at 10 µM; actives 70% (n = 2,400);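 active = choline transporter activity left, mean of duplicates at 10 µM, below buffer-only control mean minus 3 SD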;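 also: depolarization triggered by choline at its EC90 following an EC20 pre-addition; 0% = hemicholinium-3 full block and 100% = buffer-only control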
HEK293 CHT ctr: CHT inhibitor counter-screen hit in parental HEK293 cells. shares compounds with CHT block. membrane potential dye, choline response; active = decrease or increase beyond buffer ±3SD. membrane potential ratio readout (active if shifted either direction beyond buffer ±3SD; no single direction) at 10 µM. actives 4% (n = 2,400);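 also: parental cells lack the transporter so any hit is non-specific; ratio is peak minus trough fluorescence over baseline after EC90 choline challenge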
* marks the source's active call; other numbers are inactive results; i = inactive; x = not tested or not shown. Compounds with a hit are over-represented: about 1.4% of the library has one in this group of screens.

SMILES | TNAP inh hi DEA | TNAP inh no acc | CHT allo act | ABCB6 inh 2 | TNAP act hiacc | CHT block | CHT block conf | HEK293 CHT ctr
CCC1CCCCN1CCCNC(=O)c1cn(CC)c2ccc(S(=O)(=O)N(C)C3CCCCC3)cc2c1=O (configuration not stated) | x | x | i | 87 | x | -8.3* | 50%* | 2.8*
Cn1nc(C(F)(F)F)c(-c2ccccc2)c1NC(=O)c1cccnc1 | x | x | i | 100 | x | -5.3* | 32%* | i
CN(C(=O)c1ccc(NC(=O)Cc2ccc(NC(=O)C3CCN(C(=O)C4CCCCC4)CC3)cc2)cc1)C1CCCC1 | x | x | x | 96 | x | x | x | x
N#Cc1nc(Cc2cccc3ccccc23)oc1N1CCOCC1 | -6 | -7 | i | 102 | 1.1 | -5.3* | 59%* | i
NS(=O)(=O)c1ccc(CCNC(=O)c2cnccn2)cc1 | x | x | i | 98 | x | i | x | x
COc1ccc(/C=C2/SC(=S)N(CCC(=O)N3CCN(C)CC3)C2=O)cc1 | x | x | i | 92 | x | i | x | x
Cc1ccccc1NC(=O)c1nc(S(C)(=O)=O)ncc1Cl | x | x | i | 105 | x | i | x | x
COCCNCC(=O)Nc1nc(C)cs1 | -3 | -7 | x | 104 | 1 | x | x | x
O=C(Nc1cccnc1)c1ccc(COc2ccccc2Cl)o1 | 0 | -8 | i | 100 | 1 | -7.3* | 56%* | i
O=C(CCCn1c(=O)[nH]c2ccccc2c1=O)NC1CCCCCC1 | -9 | -18 | i | 90 | 1.1 | i | x | x
COc1ccc(C)cc1NC(=O)c1ccccc1NS(=O)(=O)c1ccc(Cl)s1 | -3 | -6 | i | 101 | 1 | -7.5* | 15%* | i
O=C(Nc1cc2cccc([N+](=O)[O-])c2oc1=O)c1cccs1 | 11 | -4 | i | 105 | 0.9 | i | x | x
CCC1C(=O)NCCN1C(=O)c1ccc(OC)c(OC2CCN(C(C)=O)CC2)c1 (configuration not stated) | x | x | i | 104 | x | i | x | x
CN(CC(=O)Nc1ccc(N2CCOCC2)cc1)C(=O)C1CCCC1 | -4 | 2 | i | 93 | 1 | -8.3* | i | i
CCS(=O)(=O)n1nc(-c2ccc(Cl)cc2)nc1N | 3 | 12 | i | 92 | 1 | i | x | x
COc1ccc(-c2noc(N3CCC(C(=O)Nc4ccc(OC)cc4OC)CC3)n2)cc1 | x | x | i | 98 | x | -6.6* | i | i
COc1cccc(N2CCN(c3ncnc4c3[nH]c3ccccc34)CC2C)c1 (configuration not stated) | -8 | -26 | i | x | 1.1 | i | x | x
COc1ccc(F)cc1S(=O)(=O)NCC1CCCO1 (configuration not stated) | x | x | i | 94 | x | i | x | x
C#CC[N+](CC)(CC)CC#Cc1ccccc1 | x | x | i | 99 | x | -7.7* | 35%* | i
O=C(Nc1nc2ccc(S(=O)(=O)N3CCCCC3)cc2s1)c1cccnc1 | -8 | -21 | i | 114 | 1.1 | -5.5* | 49%* | i
CCCN1CCN(C(=S)Nc2ccc3nc(N4CCN(CC)CC4)cc(C)c3c2)CC1 | -6 | -2 | i | 95 | 1.1 | -9.2* | 22%* | i
CCCCCCNc1c([N+](=O)[O-])c(=O)sc2ccccc12 | 1 | 4 | i | 94 | 1 | i | x | x
CCOC(=O)CNC(=O)CSc1nc(Cc2ccccc2)nc2ccccc12 | x | x | i | 99 | x | -6.6* | i | i
CCOC(=O)C1CCCN(C(=O)Cc2c(F)cccc2Cl)C1 (configuration not stated) | -2 | -8 | i | 102 | 1 | -5.7* | 53%* | i
CCN1CCCC1CNC(=O)c1ccc2c(c1)N(Cc1ccccc1F)C(=O)c1ccccc1S2(=O)=O (configuration not stated) | x | x | i | 98 | x | -5.3* | 54%* | i
SMILES | TNAP inh hi DEA | TNAP inh no acc | CHT allo act | ABCB6 inh 2 | TNAP act hiacc | CHT block | CHT block conf | HEK293 CHT ctr
O=C(COC(=O)C1COc2ccccc2O1)c1ccccc1 (configuration not stated) | x | x | x | 96 | x | x | x | x
CC(=O)OCCCCCCCCCCC[N+]1(C)CCCCC1 | -9 | -16 | i | 96 | 1.1 | -8.3* | 27%* | i
COc1ccccc1CN1C(=O)[C@@H]2C(CCC(N)=O)NC3(C(=O)Nc4c3ccc(Cl)c4C)[C@@H]2C1=O (some centres not stated) | -7 | -15 | i | 99 | 1.1 | -6.1* | 61%* | i
COc1ccc(C(=O)NCCC2=CCCCC2)cc1OC1CCN(C(C)C)CC1 | x | x | i | 101 | x | -11* | 5.1%* | i
CCC1CCCCN1CCCNC(=O)c1ccc2c(c1)c(C)c(C)n2C (configuration not stated) | x | x | i | 99 | x | -5.7* | 35%* | i
O=S(=O)(c1ccccc1F)N1CCN(CCc2ccccc2)CC1 | x | x | i | 93 | x | -6.8* | 48%* | i
O=C(NCCN1CCOCC1)c1ccc2c(c1)N(Cc1cccc(F)c1)C(=O)c1ccccc1S2 | -5 | -6 | i | 99 | 1.1 | i | x | x
Cc1ccc(S(=O)(=O)Oc2ccccc2/C=C2/SC(=O)NC2=O)cc1 | x | x | i | 101 | x | -6* | 57%* | i
O=C(C1CCC(CNc2c(N3CCCCC3)c(=O)c2=O)CC1)N1CCCCC1 (configuration not stated) | -3 | -17 | i | 97 | 1 | i | x | x
CCC(Oc1ccc(C)cc1)C(=O)Nc1ccc(S(=O)(=O)Nc2nccs2)cc1 (configuration not stated) | x | x | i | 94 | x | -6.5* | 40%* | i
Cc1ccccc1OCC(=O)NS(=O)(=O)c1ccc(Cl)cc1 | x | x | i | 95 | x | i | x | x
COc1ccc(-c2nnc(CSc3nc4ccccc4c(=O)n3CC3CCCO3)o2)cc1OC (configuration not stated) | x | x | i | 98 | x | -7.4* | 49%* | i
O=C(Cc1ccc(Cl)cc1)Nc1cc(Cl)ccn1 | x | x | i | 96 | x | i | x | x
C/C(=N\NC(=O)c1ccoc1C)c1cccc2ccccc12 | x | x | i | 93 | x | -7.6* | i | i
O=C(CCCOC(=O)c1ccc(O)cc1O)c1ccc(Br)cc1 | x | x | x | 104 | x | x | x | x
CCN(CC)c1ccc([C@H]2[C@@H]3CCCC[C@]3(O)CCN2CC(=O)NCc2ccco2)cc1 | x | x | i | 108 | x | i | x | x
CCOc1cnn(Cc2ccccc2)c(=O)c1SCc1ccccc1 | -1 | -5 | i | 98 | 1 | i | x | x
